# Experimental data from ChEMBL document CHEMBL1158610, “5-arylamino-1,2,4-triazin-6(1H)-one CRF1 receptor antagonists” (Bioorg Med Chem Lett, 2010).
# System: Liver microsomes
# Assay: Metabolic stability in rat liver microsome assessed as compound remaining
# Type: ADME
row,Compound,Stability
1,Cc1cn([C@H](C)C2CC2)c(=O)c(Nc2c(Cl)cc(OC(F)F)cc2Cl)n1,12%
2,COc1ccc(Nc2nc(C)nn([C@H](C)C3CC3)c2=O)c(C(F)(F)F)n1,37%

# Molecular target: T1, Corticotropin-releasing factor receptor 1 (Rattus norvegicus) (UniProt P35353)
# T1 sequence (whole entry): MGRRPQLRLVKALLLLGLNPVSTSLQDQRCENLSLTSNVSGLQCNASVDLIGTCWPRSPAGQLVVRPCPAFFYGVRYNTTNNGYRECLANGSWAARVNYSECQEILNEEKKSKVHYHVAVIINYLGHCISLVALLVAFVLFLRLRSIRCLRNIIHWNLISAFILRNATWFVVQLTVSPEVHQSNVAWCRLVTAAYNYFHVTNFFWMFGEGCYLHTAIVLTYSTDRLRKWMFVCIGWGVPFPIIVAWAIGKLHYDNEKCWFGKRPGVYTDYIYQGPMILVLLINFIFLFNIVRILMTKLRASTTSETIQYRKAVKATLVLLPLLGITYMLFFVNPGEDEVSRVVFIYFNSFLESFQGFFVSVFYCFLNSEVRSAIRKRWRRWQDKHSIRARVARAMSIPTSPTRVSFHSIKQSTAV
# Assay: Displacement of [125]sauvagin from CRF1 receptor in rat parietal cortex
row,Compound,Activity
1,CCOc1ccc(Nc2nc(C)nn(C(COC)C3CC3)c2=O)c(C(F)(F)F)n1 (configuration not stated),46%
2,CCC(C1CC1)n1nc(C)nc(Nc2cc(C)c(OC)cc2C)c1=O (configuration not stated),64%

# System: Liver microsomes
# Assay: Metabolic stability in human liver microsome assessed as compound remaining
# Type: ADME
row,Compound,Stability
1,Cc1cn([C@H](C)C2CC2)c(=O)c(Nc2c(Cl)cc(OC(F)F)cc2Cl)n1,71%
2,COc1ccc(Nc2nc(C)nn([C@H](C)C3CC3)c2=O)c(C(F)(F)F)n1,85%

# Molecular target: T2, Corticotropin-releasing factor receptor 1 (Rattus norvegicus, UniProt P35353)
# T2 sequence (P35353 whole entry): T1 sequence (whole entry)
# Assay: Displacement of [125I]Tyr-ovine CRF from rat CRF1 receptor
# How it was run: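 Rat frontal cortex homogenate; inhibition of specific [¹²⁵I]Tyr-ovine-CRF binding measured across a titration of test compound to give IC50. Values are means of three experiments, with standard deviation.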
row,Compound,IC50
1,CCOc1ccc(Nc2nc(C)nn(C(COC)C3CC3)c2=O)c(C(F)(F)F)n1 (configuration not stated),3 nM
2,Cc1cc(C)c(Nc2nc(C)nn(C(C)C3CC3)c2=O)c(C)c1 (configuration not stated),19 nM
3,COCC(C1CC1)n1nc(C)nc(Nc2ccc(OC)nc2C(F)(F)F)c1=O (configuration not stated),3.7 nM
4,COC[C@@H](C1CC1)n1nc(C)nc(Nc2c(Cl)cc(OC)cc2Cl)c1=O,69 nM
5,COc1cc(Cl)c(Nc2nc(C)nn([C@H](C)C3CC3)c2=O)c(Cl)c1,8.3 nM
6,COc1ccc(Nc2nc(C)nn(C(C)C3CC3)c2=O)c(C(F)(F)F)n1 (configuration not stated),6.7 nM
7,CCC(C1CC1)n1nc(C)nc(Nc2cc(C)c(C#N)cc2C)c1=O (configuration not stated),9.3 nM
8,Cc1nc(Nc2c(Cl)cc(OC(F)F)cc2Cl)c(=O)n([C@@H](C)C2CC2)n1,7.2 nM
9,CCOc1ccc(Nc2nc(C)nn([C@H](COC)C3CC3)c2=O)c(C(F)(F)F)n1,27 nM
10,COCC(C1CC1)n1nc(C)nc(Nc2cc(C)c(OC)nc2C)c1=O (configuration not stated),20 nM
11,Cc1nc(Nc2c(C)cc(Cl)cc2Cl)c(=O)n(C(C)C2CC2)n1 (configuration not stated),33 nM
12,COc1cc(C)c(Nc2nc(C)nn(C(C)C3CC3)c2=O)c(C)c1 (configuration not stated),68 nM
13,CCOc1ccc(Nc2nc(C)nn([C@@H](C)C3CC3)c2=O)c(C(F)(F)F)n1,23 nM
14,COC[C@H](C1CC1)n1nc(C)nc(Nc2cc(C)c(OC(F)F)nc2C)c1=O,6.5 nM
15,COCC(C1CC1)n1nc(C)nc(Nc2c(Cl)cc(C(F)(F)F)cc2Cl)c1=O (configuration not stated),11 nM
16,CCC(C1CC1)n1nc(C)nc(Nc2cc(C)c(OC)cc2C)c1=O (configuration not stated),0.89 nM
17,COC[C@H](C1CC1)n1nc(C)nc(Nc2ccc(OC)nc2C(F)(F)F)c1=O,15 nM
18,COCC(C1CC1)n1nc(C)nc(Nc2cc(C)c(OC(F)F)nc2C)c1=O (configuration not stated),1.1 nM
19,COc1cc(C)c(Nc2nc(C)nn(C(C)C3CC3)c2=O)cc1C (configuration not stated),5 nM

row,Compound,IC50
1,CCC(C1CC1)n1nc(C)nc(Nc2c(Cl)cc(C(F)(F)F)cc2Cl)c1=O (configuration not stated),6.3 nM
2,Cc1nc(Nc2c(Cl)cc(OC(F)F)cc2Cl)c(=O)n(C(C)C2CC2)n1 (configuration not stated),9.9 nM
3,CCC(C1CC1)n1nc(C)nc(Nc2ccc(OC)nc2C(F)(F)F)c1=O (configuration not stated),3.7 nM
4,COc1cc(Cl)c(Nc2nc(C)nn([C@@H](C)C3CC3)c2=O)c(Cl)c1,7.5 nM
5,CCOc1ccc(Nc2nc(C)nn([C@H](C)C3CC3)c2=O)c(C(F)(F)F)n1,8.6 nM
6,Cc1nc(Nc2c(Cl)cc(OC(F)F)cc2Cl)c(=O)n([C@H](C)C2CC2)n1,13 nM
7,COCC(C1CC1)n1nc(C)nc(Nc2c(Cl)cc(OC(F)F)cc2Cl)c1=O (configuration not stated),6.3 nM
8,CCC(C1CC1)n1nc(C)nc(Nc2cc(C)c(OC)nc2C)c1=O (configuration not stated),6.5 nM
9,COc1cc(Nc2nc(C)nn(C(C)C3CC3)c2=O)c(C)cc1C#N (configuration not stated),94 nM
10,CCC(C1CC1)n1nc(C)nc(Nc2cc(OC)c(C#N)cc2C)c1=O (configuration not stated),13 nM
11,COc1ccc(Nc2nc(C)nn([C@@H](C)C3CC3)c2=O)c(C(F)(F)F)n1,12 nM
12,Cc1nc(Nc2c(Cl)cc(C(F)(F)F)cc2Cl)c(=O)n(C(C)C2CC2)n1 (configuration not stated),14 nM
13,Cc1nc(Nc2c(Cl)cc(OC(F)(F)F)cc2Cl)c(=O)n(C(C)C2CC2)n1 (configuration not stated),39 nM
14,COCC(C1CC1)n1nc(C)nc(Nc2c(C)cc(OC)cc2C)c1=O (configuration not stated),51 nM
15,COc1nc(C)c(Nc2nc(C)nn(C(C)C3CC3)c2=O)c(OC)n1 (configuration not stated),1100 nM
16,COCC(C1CC1)n1nc(C)nc(Nc2c(Cl)cc(OC)cc2Cl)c1=O (configuration not stated),6.3 nM
17,CCOc1ccc(Nc2nc(C)nn(C(C)C3CC3)c2=O)c(C(F)(F)F)n1 (configuration not stated),12 nM
18,Cc1nc(Nc2c(Cl)cc(C#N)c(Cl)c2Cl)c(=O)n(C(C)C2CC2)n1 (configuration not stated),10 nM
19,COc1cc(Cl)c(Nc2nc(C)nn(C(C)C3CC3)c2=O)c(Cl)c1 (configuration not stated),15 nM

row,Compound,IC50
1,CCOc1ccc(Nc2nc(C)nn([C@@H](COC)C3CC3)c2=O)c(C(F)(F)F)n1,2.4 nM
2,COC[C@H](C1CC1)n1nc(C)nc(Nc2c(Cl)cc(OC(F)F)cc2Cl)c1=O,4.4 nM
3,COC[C@@H](C1CC1)n1nc(C)nc(Nc2c(Cl)cc(OC(F)F)cc2Cl)c1=O,23 nM
4,COC[C@@H](C1CC1)n1nc(C)nc(Nc2ccc(OC)nc2C(F)(F)F)c1=O,2.3 nM
5,COC[C@H](C1CC1)n1nc(C)nc(Nc2c(Cl)cc(OC)cc2Cl)c1=O,7.2 nM
6,COc1nc(C)c(Nc2nc(C)nn(C(C)C3CC3)c2=O)cc1C (configuration not stated),26 nM
7,Cc1nc(Nc2cc(C(F)(F)F)c(C#N)cc2Cl)c(=O)n(C(C)C2CC2)n1 (configuration not stated),3300 nM
8,Cc1nc(Nc2cc(Cl)c(C#N)cc2Cl)c(=O)n(C(C)C2CC2)n1 (configuration not stated),270 nM
9,CCOc1cc(C)c(Nc2nc(C)nn(C(C)C3CC3)c2=O)cc1C (configuration not stated),28 nM
10,COC[C@@H](C1CC1)n1nc(C)nc(Nc2cc(C)c(OC(F)F)nc2C)c1=O,1.1 nM
11,CCOc1ccc(Nc2nc(C)nn(C(CC)C3CC3)c2=O)c(C(F)(F)F)n1 (configuration not stated),3.6 nM
12,Cc1nc(Nc2cc(C)c(C#N)cc2C)c(=O)n(C(C)C2CC2)n1 (configuration not stated),60 nM
13,COc1ccc(Nc2nc(C)nn([C@H](C)C3CC3)c2=O)c(C(F)(F)F)n1,3.5 nM
14,CCC(C1CC1)n1nc(C)nc(Nc2cc(C)c(OC)nc2C(F)(F)F)c1=O (configuration not stated),2.7 nM
15,Cc1nc(Nc2c(Cl)cc(S(C)(=O)=O)cc2Cl)c(=O)n(C(C)C2CC2)n1 (configuration not stated),20 nM
16,CCC(C1CC1)n1nc(C)nc(Nc2c(Cl)cc(OC(F)F)cc2Cl)c1=O (configuration not stated),2.1 nM
17,COCC(C1CC1)n1nc(C)nc(Nc2c(Cl)cc(OC(F)(F)F)cc2Cl)c1=O (configuration not stated),11 nM
18,Cc1nc(Nc2c(Cl)cc(C(F)(F)F)nc2Cl)c(=O)n(C(C)C2CC2)n1 (configuration not stated),260 nM
